Results from ChEMBL document CHEMBL1127568, “A new series of PDGF receptor tyrosine kinase inhibitors: 3-substituted quinoline derivatives” (J Med Chem, 1994).

Key:
[1] = molecular target: T1, Platelet-derived growth factor receptor (Homo sapiens, UniProt P09619+P16234); experiment: Inhibition of isolated human PDGF receptor phosphorylation; type: protein-complex assay
[2] = molecular target: Epidermal growth factor receptor (Homo sapiens, UniProt P00533); experiment: Concentration required to inhibit phosphorylation of isolated human epidermal growth factor tyrosine kinase receptor by 50%
Epidermal growth factor receptor, sequence (P00533 whole entry): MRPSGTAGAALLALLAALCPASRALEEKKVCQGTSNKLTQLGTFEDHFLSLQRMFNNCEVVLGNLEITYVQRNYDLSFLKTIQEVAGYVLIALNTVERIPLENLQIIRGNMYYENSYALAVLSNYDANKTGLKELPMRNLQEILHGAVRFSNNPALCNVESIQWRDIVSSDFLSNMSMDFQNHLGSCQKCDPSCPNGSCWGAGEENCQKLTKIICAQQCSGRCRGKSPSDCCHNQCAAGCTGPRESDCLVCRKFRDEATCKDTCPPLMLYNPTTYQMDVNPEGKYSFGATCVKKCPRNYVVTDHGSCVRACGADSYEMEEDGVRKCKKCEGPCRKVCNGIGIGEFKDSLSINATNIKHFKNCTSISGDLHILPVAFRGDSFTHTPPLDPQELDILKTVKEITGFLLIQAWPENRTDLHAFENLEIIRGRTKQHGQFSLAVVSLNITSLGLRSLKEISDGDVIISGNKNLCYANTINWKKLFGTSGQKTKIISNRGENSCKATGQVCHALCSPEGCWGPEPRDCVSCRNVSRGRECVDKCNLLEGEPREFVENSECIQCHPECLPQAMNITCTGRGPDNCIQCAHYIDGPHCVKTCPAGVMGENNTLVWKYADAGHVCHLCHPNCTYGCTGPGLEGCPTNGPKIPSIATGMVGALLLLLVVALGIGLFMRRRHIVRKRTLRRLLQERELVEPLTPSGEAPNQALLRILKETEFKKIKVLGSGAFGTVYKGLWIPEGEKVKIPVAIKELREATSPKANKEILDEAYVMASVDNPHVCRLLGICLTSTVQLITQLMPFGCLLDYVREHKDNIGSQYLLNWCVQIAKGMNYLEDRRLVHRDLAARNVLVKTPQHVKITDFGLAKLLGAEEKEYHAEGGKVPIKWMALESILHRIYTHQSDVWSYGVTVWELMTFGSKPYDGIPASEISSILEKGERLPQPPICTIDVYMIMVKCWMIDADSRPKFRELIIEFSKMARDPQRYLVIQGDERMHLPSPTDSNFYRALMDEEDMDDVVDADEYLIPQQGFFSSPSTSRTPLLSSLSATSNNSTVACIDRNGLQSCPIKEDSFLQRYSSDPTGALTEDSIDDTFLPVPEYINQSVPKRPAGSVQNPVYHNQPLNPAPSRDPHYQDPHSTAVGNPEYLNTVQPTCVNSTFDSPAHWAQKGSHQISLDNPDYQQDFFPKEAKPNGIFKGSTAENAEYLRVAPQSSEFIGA

[3] = molecular target: T1, Platelet-derived growth factor receptor; experiment: Inhibition of human PDGF receptor phosphorylation; 0.008-0.07; type: protein-complex assay
[4] = molecular target: T1, Platelet-derived growth factor receptor; experiment: Inhibition of human PDGF receptor phosphorylation; 0.02-0.04; type: protein-complex assay
Procedure, shortened: (§1)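 PDGF receptor from NIH 3T3 cell lysates (cells made quiescent 24 h in 0.5% calf serum), stimulated with 10 ng/mL PDGF for 30 min at 4 °C and immunoprecipitated on Protein A beads. Each compound ran in at least two dose-response assays.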

[5] = molecular target: T1, Platelet-derived growth factor receptor; experiment: Inhibition of human PDGF receptor phosphorylation; 0.01-0.02; type: protein-complex assay
[6] = molecular target: cAMP-dependent protein kinase (PKA) (Homo sapiens, UniProt P22694+P17612+P22612); experiment: Test for the inhibition of protein kinase A; type: protein assay
[7] = molecular target: T1, Platelet-derived growth factor receptor; experiment: Inhibition of human PDGF receptor phosphorylation; 20-30; type: protein-complex assay
[8] = molecular target: T1, Platelet-derived growth factor receptor; experiment: Inhibition of human PDGF receptor phosphorylation; 1-2; type: protein-complex assay; procedure, shortened: as §1
[9] = molecular target: T1, Platelet-derived growth factor receptor; experiment: Inhibition of human PDGF receptor phosphorylation; 0.1-0.5; type: protein-complex assay; procedure, shortened: as §1
[10] = molecular target: T1, Platelet-derived growth factor receptor; experiment: Inhibition of human PDGF receptor phosphorylation; 0.3-0.5; type: protein-complex assay; procedure, shortened: as §1
[11] = molecular target: T1, Platelet-derived growth factor receptor; experiment: Inhibition of human PDGF receptor phosphorylation; 0.2-0.8; type: protein-complex assay
Procedure, shortened: (§2)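 Receptor from quiescent NIH 3T3 cell lysates (24 h in 0.5% calf serum before lysis), stimulated with 10 ng/mL PDGF for 30 min at 4 °C, then immunoprecipitated with anti-PDGF receptor antibody on Protein A beads. Compound pre-incubated 10 min at 4 °C in 50 mM Tris, 10 mM MnCl2, pH 7.5. At least two dose-response assays per compound.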

[12] = molecular target: T1, Platelet-derived growth factor receptor; experiment: Inhibition of human PDGF receptor phosphorylation; 0.7-5; type: protein-complex assay; procedure, shortened: as §1
[13] = molecular target: T1, Platelet-derived growth factor receptor; experiment: Inhibition of human PDGF receptor phosphorylation; 0.2-0.4; type: protein-complex assay; procedure, shortened: as §1
[14] = molecular target: T1, Platelet-derived growth factor receptor; experiment: Inhibition of human PDGF receptor phosphorylation; 0.1-0.4; type: protein-complex assay; procedure, shortened: as §1
[15] = molecular target: T1, Platelet-derived growth factor receptor; experiment: Inhibition of human PDGF receptor phosphorylation; 0.04-0.07; type: protein-complex assay; procedure, shortened: as §2
[16] = molecular target: T1, Platelet-derived growth factor receptor; experiment: Inhibition of human PDGF receptor phosphorylation; 0.015-0.03; type: protein-complex assay; procedure, shortened: as §1
[17] = molecular target: T1, Platelet-derived growth factor receptor; experiment: Inhibition of human PDGF receptor phosphorylation; 0.5-3; type: protein-complex assay
[18] = molecular target: T1, Platelet-derived growth factor receptor; experiment: Inhibition of human PDGF receptor phosphorylation; 0.02-0.05; type: protein-complex assay; procedure, shortened: as §1
[19] = molecular target: T1, Platelet-derived growth factor receptor; experiment: Inhibition of human PDGF receptor phosphorylation; 0.1-0.2; type: protein-complex assay; procedure, shortened: as §1
[20] = molecular target: T1, Platelet-derived growth factor receptor; experiment: Inhibition of human PDGF receptor phosphorylation; 0.15-0.5; type: protein-complex assay; procedure, shortened: as §1
[21] = molecular target: T1, Platelet-derived growth factor receptor; experiment: Inhibition of human PDGF receptor phosphorylation; 0.5-2; type: protein-complex assay
[22] = molecular target: T1, Platelet-derived growth factor receptor; experiment: Inhibition of human PDGF receptor phosphorylation; 0.09-0.2; type: protein-complex assay; procedure, shortened: as §1
[23] = molecular target: T1, Platelet-derived growth factor receptor; experiment: Inhibition of human PDGF receptor phosphorylation; 0.003-0.005; type: protein-complex assay
[24] = molecular target: T1, Platelet-derived growth factor receptor; experiment: Inhibition of human PDGF receptor phosphorylation; 1-7; type: protein-complex assay
[25] = molecular target: T1, Platelet-derived growth factor receptor; experiment: Inhibition of human PDGF receptor phosphorylation; 2-4; type: protein-complex assay
[26] = molecular target: T1, Platelet-derived growth factor receptor; experiment: Inhibition of human PDGF receptor phosphorylation; 0.002-0.06; type: protein-complex assay; procedure, shortened: as §1
[27] = molecular target: T1, Platelet-derived growth factor receptor; experiment: Inhibition of human PDGF receptor phosphorylation; 0.035-0.06; type: protein-complex assay; procedure, shortened: as §1
[28] = molecular target: T1, Platelet-derived growth factor receptor; experiment: Inhibition of human PDGF receptor phosphorylation; 0.2-0.6; type: protein-complex assay; procedure, shortened: as §1
[29] = molecular target: T1, Platelet-derived growth factor receptor; experiment: Inhibition of human PDGF receptor phosphorylation; 0.07-0.15; type: protein-complex assay
[30] = molecular target: T1, Platelet-derived growth factor receptor; experiment: Inhibition of human PDGF receptor phosphorylation; 0.007-0.03; type: protein-complex assay
[31] = molecular target: T1, Platelet-derived growth factor receptor; experiment: Inhibition of human PDGF receptor phosphorylation; 0.001-0.015; type: protein-complex assay
[32] = molecular target: T1, Platelet-derived growth factor receptor; experiment: Inhibition of human PDGF receptor phosphorylation; 0.001-0.005; type: protein-complex assay; procedure, shortened: as §1

`COc1cc2cc(-c3ccc(-c4ccccc4)cc3)cnc2cc1OC` was tested, and the IC50 [1] was over 50000 nM and the IC50 [2] was over 20000 nM.
Work on `COc1cc2cc(-c3ccc(N(C)C)cc3)cnc2cc1OC` yielded an IC50 [1] of 10000 nM and an IC50 [2] of over 20000 nM.
Compound `COc1ccc(-c2cnc3cc(OC)c(OC)cc3c2)cn1` has an IC50 [3] of 70 nM and an IC50 [2] of over 20000 nM.
Compound `COc1cc2cc(C3=CCCC3)cnc2cc1OC` has an IC50 [4] of 40 nM and an IC50 [2] of over 20000 nM.
With `COc1cc2cc(-c3ccsc3)cnc2cc1OC` the IC50 [5] was 20 nM, the IC50 [6] was over 200000 nM and the IC50 [2] was over 20000 nM.
With `COc1cc2cccnc2cc1OC` the IC50 [7] was 30000 nM and the IC50 [2] was over 20000 nM.
`Clc1cc2cc(-c3ccsc3)cnc2cc1Cl` was tested, and the IC50 [8] was 2000 nM and the IC50 [2] was over 20000 nM.
With `COc1cc2cc(C3CCCC3)cnc2cc1OC` the IC50 [9] was 500 nM and the IC50 [2] was over 20000 nM.
With `COc1cc2cc(CCC3CCCCC3)cnc2cc1OC` the IC50 [10] was 500 nM and the IC50 [2] was over 20000 nM.
With `COc1ccc(CCc2cnc3cc(OC)c(OC)cc3c2)cc1` the IC50 [11] was 800 nM and the IC50 [2] was over 20000 nM.
With `COc1cc2cc(-c3ccc(C(=O)O)cc3)cnc2cc1OC` the IC50 [12] was 5000 nM.
`COc1cc2cc(-c3cc(F)c(OC)c(F)c3)cnc2cc1OC` showed an IC50 [13] of 400 nM and an IC50 [2] of over 20000 nM.
For `COc1ccc(-c2cnc3cc(OC)c(OC)cc3c2)cc1C`, the IC50 [14] was 400 nM and the IC50 [2] was over 20000 nM.
In the case of `COc1cc2cc(OCc3ccccc3)cnc2cc1OC`, the IC50 [15] is reported as 70 nM and the IC50 [2] is reported as over 20000 nM.
In the case of `COc1cc2cc(-c3ccc(=O)[nH]c3)cnc2cc1OC`, the IC50 [16] is reported as 30 nM and the IC50 [2] is reported as over 20000 nM.
`COc1ccc(/C=C(\C#N)c2cccnc2)cc1OC` gave an IC50 [2] of 700 nM and an IC50 [17] of 3000 nM.
With `COc1cc2cc(C#Cc3ccccc3)cnc2cc1OC` the IC50 [18] was 50 nM and the IC50 [2] was over 20000 nM.
In the case of `CCOC(=O)c1ccc(-c2cnc3cc(OC)c(OC)cc3c2)cc1`, the IC50 [19] is reported as 200 nM.
Compound `COc1cc2cc(-c3ccc(OC)c([N+](=O)[O-])c3)cnc2cc1OC` has an IC50 [20] of 500 nM and an IC50 [2] of over 20000 nM.
Work on `COc1cc2cc(-c3ccc(C)cc3)cnc2cc1OC` yielded an IC50 [21] of 2000 nM and an IC50 [2] of over 20000 nM.
In the case of `COc1cc2cc(-c3ccc(F)c(F)c3)cnc2cc1OC`, the IC50 [22] is reported as 200 nM and the IC50 [2] is reported as over 20000 nM.
Compound `COc1ccc(-c2cnc3cc(OC)c(OC)cc3c2)cc1F` has an IC50 [23] of 5 nM and an IC50 [2] of over 20000 nM.
Compound `COc1cc2cc(-c3ccc(Cl)c(Cl)c3)cnc2cc1OC` has an IC50 [24] of 7000 nM and an IC50 [2] of over 20000 nM.
In the case of `COc1ccc(-c2cnc3cc(OC)c(OC)cc3c2)c(OC)c1`, the IC50 [1] is reported as over 50000 nM and the IC50 [2] is reported as over 20000 nM.
With `Fc1cc2cc(-c3ccsc3)cnc2cc1F` the IC50 [25] was 4000 nM.
In the case of `COc1ccc2cc(-c3ccsc3)cnc2c1`, the IC50 [26] is reported as 60 nM and the IC50 [2] is reported as over 20000 nM.
With `COc1cc2cc(-c3ccc(F)cc3)cnc2cc1OC` the IC50 [27] was 60 nM and the IC50 [2] was over 20000 nM.
`c1cc(-c2cnc3cc4c(cc3c2)OCO4)cs1` was tested, and the IC50 [28] was 600 nM and the IC50 [2] was over 20000 nM.
Work on `COc1cc2cc(-c3ccc([N+](=O)[O-])cc3)cnc2cc1OC` yielded an IC50 [29] of 150 nM and an IC50 [2] of over 20000 nM.
`COc1cc2cc(-c3ccc(Cl)s3)cnc2cc1OC` was tested, and the IC50 [30] was 30 nM and the IC50 [2] was over 20000 nM.
`COc1ccc(-c2cnc3cc(OC)c(OC)cc3c2)cc1` was tested, and the IC50 [6] was over 200000 nM, the IC50 [31] was 15 nM and the IC50 [2] was over 20000 nM.
Work on `COc1cc2cc(/C=C/c3ccccc3)cnc2cc1OC` yielded an IC50 [32] of 5 nM and an IC50 [2] of over 20000 nM.
